# HTRA1 inhibitor: inhibitors of human serine peptidase HTRA1 | 340,000 tested, 0.5% active | recombinant HTRA1, FP-rhodamine activity-based probe, fluorescence polarization | inhibition, % at 5.96 µM; in the data active means inhibition above about 36%;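 further: 0% = enzyme with DMSO and 100% = wells lacking enzyme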
# SIAE primary: human SIAE inhibition, primary screen; Q9HAT2; SIAE FP-Rh probe binding, fluorescence polarization; inhibition, % at 9.66 µM; 370,000 tested, 0.69% active;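 active means inhibition above a cutoff: mean of compounds within the control limits plus 3 SD of those, cut at about 17% in these data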;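 further: 0% = plate median of compound wells and 100% = probe without SIAE protein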
# Target sequence (Q9HAT2 whole entry, looked up): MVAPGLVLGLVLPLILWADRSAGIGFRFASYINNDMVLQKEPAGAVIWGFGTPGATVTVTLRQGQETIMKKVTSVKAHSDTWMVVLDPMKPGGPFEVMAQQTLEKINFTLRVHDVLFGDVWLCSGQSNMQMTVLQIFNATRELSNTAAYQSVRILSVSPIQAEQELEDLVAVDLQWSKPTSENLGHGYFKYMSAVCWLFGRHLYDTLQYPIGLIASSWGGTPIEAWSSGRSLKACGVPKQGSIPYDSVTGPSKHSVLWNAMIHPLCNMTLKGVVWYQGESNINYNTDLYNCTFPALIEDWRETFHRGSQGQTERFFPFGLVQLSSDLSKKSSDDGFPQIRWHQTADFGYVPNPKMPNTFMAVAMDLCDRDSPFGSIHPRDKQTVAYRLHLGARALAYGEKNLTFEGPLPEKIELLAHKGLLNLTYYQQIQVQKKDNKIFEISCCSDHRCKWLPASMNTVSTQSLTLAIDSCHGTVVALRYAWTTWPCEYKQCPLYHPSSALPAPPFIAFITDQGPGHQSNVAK
# TCR-CD3 inh: inhibitors of human TCR-CD3 interaction | TAMRA-labeled TCR probe fluorescence, biochemical | 360,000 tested, 0.37% active | inhibition, % at 9.4 µM; in the data active means inhibition above about 19%;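 further: recombinant mutant TCR 2C K166C tagged with TAMRA read by polarization; 0% = receptor in buffer alone and 100% = receptor with positive control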
# ARNT-TACC3 inh: disruptors of human ARNT/TACC3 interaction. inhibition, % at 9.99 µM. AlphaScreen His-ARNT PAS-B/GST-TACC3 binding, luminescence; TACC3 fragment carries E629A point mutation. 390,000 tested, 0.66% active. Q9Y6A5;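 active means mean inhibition of replicates at least 50% and at least half of replicates each reaching 50%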;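 further: 0% = complete ARNT plus TACC3 wells and 100% = ARNT alone without TACC3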
# mABHD4 FP: ABHD4 (mouse) inhibition, primary FP screen | AID 720543 | purified mABHD4, FP-Rh probe fluorescence polarization | inhibition, % at 8.92 µM | 370,000 tested, 0.54% active;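 active means inhibition exceeding the mean over every tested compound plus 3 SD, cut at about 30% in these data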;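 further: 0% = plate median of compound wells and 100% = S159A mutant with DMSO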
#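 System: mouse ABHD4 enzyme, wild type / Medium: HEPES pH 7.0, NaCl, Pluronic buffer / Reagent: FP-Rh activity-based fluorescent probe / Control set: S159A mutant high control, sample median low control / Detection: fluorescence polarization with parallel and perpendicular emission, 525/598 nm / Schedule: 45 min + 60 min at 25 °C / Compound dosing: 8.92 µM, single dose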
# SIAE confirm: confirmation of human SIAE inhibitors | inhibition, % at 9.66 µM | shares compounds with SIAE primary | AID 1117263 | 2,300 tested, 13% active | SIAE FP-Rh activity-based probe, fluorescence polarization;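 active means mean inhibition of the replicates above the hit cutoff set in the primary screen, cut at about 17% in these data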;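 further: 0% = SIAE with DMSO and probe and 100% = probe without SIAE; inhibitors lower polarization as more probe stays unbound to SIAE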
# An asterisk follows results filed as active; / = no result given. This is a sample that favours compounds with a hit; in the whole collection about 1.8% have one here.
SMILES,HTRA1 inhibitor,SIAE primary,TCR-CD3 inh,ARNT-TACC3 inh,mABHD4 FP,SIAE confirm
O=C1[C@@H]2Cc3c([nH]c4ccccc34)CN2C(=O)CN1CCCO,-6,18*,-2,-5,0,4
NC(=O)c1ncn([C@@H]2O[C@H](C(=O)N[C@H](Cc3ccccc3)C(=O)N3CCN(CC(=O)Nc4ccccn4)CC3)[C@@H](O)[C@H]2O)n1,/,44*,6,/,5,39*
Cn1c(O)c(C2=c3ccccc3=NC2=O)[nH]c1=S,6,-2,-5,2,5,/
COc1cc(/C=N/NC(=S)NC2CC3CC2C2C=CCC32)ccc1O (configuration not stated),-4,23*,5,13,10,15
COC(=O)Nc1ccc(S(=O)(=O)N2CCCC(C(=O)O)C2)cc1 (configuration not stated),1,19*,-4,2,-1,5
O=C(Oc1cccc(-n2cnnn2)c1)C1CCCCC1,-3,23*,6,2,-2,17*
COCCNC(=O)c1noc2c1CCc1cc(OC)ccc1-2,-4,6,-3,-7,-5,/
C=C(C)c1cccc(C(C)(C)NC(=O)Nc2ccc3[nH]c(=O)[nH]c3c2)c1,5,19*,1,-1,3,3
COCCNc1nc(NCc2cccc(OC)c2)c2sc(-c3ccccc3)cc2n1,/,34*,-5,/,27,31*
Oc1cccc(Nc2c3ccccc3nc3ccccc23)c1,10,4,4,8,10,/
CC(C)C(=O)NNC(=O)c1c(O)c2ccccc2[nH]c1=O,2,5,5,-4,3,/
CO[C@H]1CN(C)C(=O)c2ccc(NC(=O)c3ccc(F)cc3)cc2OC[C@@H](C)N(C(=O)c2ccc(F)cc2)C[C@H]1C,/,/,/,4,/,/
C[C@H](CO)N1C[C@H](C)[C@@H](CN(C)C(=O)Nc2ccc(F)cc2)Oc2c(NS(C)(=O)=O)cccc2C1=O,/,/,/,-5,/,/
O=C(N1CCCC1)n1c(Cc2ccccc2)nc2ccccc21,-4,19*,-2,-19,-1,2
CC1CCN(c2c(NCc3ccc(C(=O)N(C)C4CCCCC4)cc3)c(=O)c2=O)CC1,-4,1,6,-6,-1,/
CCOc1cc(/C=N/N=C2/NC(=O)C(CC(=O)O)S2)ccc1OCc1ccc(Cl)cc1 (configuration not stated),-4,1,5,0,-7,/
CC(C)=CC(=O)OCc1csc(CC(=O)Nc2ccccc2C)n1,-2,-2,-2,-2,5,/
CCNC(=O)[C@@H]1[C@@H](CO)[C@@H]2Cn3c(ccc(-c4ccc(F)cc4)c3=O)[C@@H]2N1Cc1cc(F)ccc1F,/,/,/,-12,/,/
C[C@H]1CN([C@@H](C)CO)S(=O)(=O)c2ccc(-c3cccnc3)cc2O[C@H]1CN(C)C,/,/,/,1,/,/
Cc1cc(N2CC(C(=O)NCc3cccs3)CC2=O)ccc1C(C)C (configuration not stated),-2,18*,5,-5,0,2
CCN1CCN(S(=O)(=O)c2ccc(Cl)c(C(=O)Nc3ccccc3N3CCCCC3)c2)CC1,-15,17*,0,-1,11,-2
CCC1CCC2(CC1)NC(=O)N(CC(=O)NCc1ccccc1Cl)C2=O (configuration not stated),-1,17*,9,-2,6,4
CC(C)NC(=O)N1[C@H](CO)[C@@H](c2ccccc2)[C@H]1CN(C)C(=O)c1ccncc1,/,/,/,-3,/,/
O=C(O)C1C2C=CC(C2)C1C(=O)NCCc1cccc(Cl)c1 (configuration not stated),2,22*,-8,-4,-2,-9
O=[N+]([O-])c1ccc(/C=N/Nc2ccnc3cc(Cl)ccc23)o1,22,20*,-33,/,17,5
SMILES,HTRA1 inhibitor,SIAE primary,TCR-CD3 inh,ARNT-TACC3 inh,mABHD4 FP,SIAE confirm
COc1ccc(NC(=O)CN(C)C(=O)CCSc2ccc(F)cc2)cc1,-2,19*,-1,-3,-4,1
COc1ccc(CC(=O)NCc2ccc3c(c2)OCO3)cc1,-3,1,1,/,-1,/
C[C@@H]1CN([C@H](C)CO)C(=O)c2cc(C#CCC3CCCC3)cnc2O[C@@H]1CN(C)C(=O)CN(C)C,/,/,/,-5,/,/
C/C(=N\N=c1/sc2ccccc2n1C)c1ccc(N2CCOCC2)cc1,7,19*,-1,-5,6,6
CC(C)NC(=O)N(C)C[C@H]1Oc2ncc(C#Cc3ccncc3)cc2C(=O)N([C@H](C)CO)C[C@@H]1C,/,/,/,12,/,/
CCN1CCN(S(=O)(=O)c2ccc(Cl)c(C(=O)N(C)CCOc3ccc(Cl)cc3)c2)CC1,-3,20*,-1,4,-1,1
Cc1ccccc1NS(=O)(=O)c1ccc(C(=O)NCCCN2CCOCC2)cc1,-3,-4,-12,14,-2,/
COCCCNC(=O)C[C@H]1C[C@@]2(C(=O)OC)C(=C[C@H](COCc3ccccc3)O[C@@H]2C)N(Cc2ccc3c(c2)OCO3)C1=O,/,29*,-3,/,-1,3
Cc1ccc(C)c(OCc2nc3ccccc3[nH]2)c1,-6,37*,2,9,-1,5
COC(=O)C1CCN(C(=O)COC(=O)c2ccc(OC)c(S(=O)(=O)N3CCCc4ccccc43)c2)CC1,-5,21*,0,6,5,-3
O=S(=O)(c1ccccc1F)N1CC[C@@H]2[C@H](CO)Nc3ccc(-c4cccc(F)c4)cc3[C@@H]21,/,/,/,-8,/,/
N#C[C@H]1[C@@H](c2ccc(C#Cc3ccccc3F)cc2)[C@@H](CO)N1C(=O)C1CCCCC1,/,/,/,12,/,/
O=C(c1ccc(Cn2c(=S)[nH]c3ccccc3c2=O)cc1)N1CCN(c2ccccn2)CC1,-18,23*,-4,4,3,1
Cc1noc(C)c1S(=O)(=O)Nc1cccc2c1O[C@@H](CN(C)CC1CCCCC1)[C@@H](C)CN([C@@H](C)CO)C2=O,/,/,/,-7,/,/
C[C@@H]1CN([C@@H](C)CO)C(=O)Cc2cc(NC(=O)Nc3ccc(F)cc3)ccc2O[C@H]1CN(C)C(=O)Nc1ccc(F)cc1,/,/,/,8,/,/
COc1cc(NC(=O)CSc2ccccc2)c(C(=O)O)cc1OC,1,2,11,7,-1,/
Cc1ccc(N(C)C(=O)c2ccc(CNc3c(N4CCC(C)CC4)c(=O)c3=O)cc2)cc1,2,20*,-6,-8,8,2
Oc1ccccc1N=Nc1nc(-c2ccccc2)c(-c2ccccc2)[nH]1,14,17*,0,-2,10,-3
COc1ccc(NC(=O)/C=C/c2cc(OC)c(OC)c(OC)c2)cn1,3,21*,2,0,4,3

# From PubChem BioAssay
